The array DNA melting data of Ke et al. (doi:10.1101/2024.01.08.574731)

Experiments:
[1] = folding enthalpy; higher = less favourable; fluorescence melt of hairpins on a sequencing array, two-state fit; conditions: sodium 0.088 M
Procedure, shortened: (§1)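 Melting temperature and folding enthalpy were derived from bootstrapped two-state fits. The fitted temperatures were raised by 9.35 °C to agree with UV melts, and four replicates were combined by inverse variance. The underlying data were Cy3 fluorescence images of library hairpins, with annealed Cy3 and quencher oligos, on a sequenced MiSeq flow cell in 50 mM Na-HEPES pH 8.0, 25 mM NaCl, taken in 2.5 °C steps up to 60 °C, normalised to pre-quench Cy3 and to control constructs.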

[2] = melting temperature; fluorescence melt of hairpins on a sequencing array, two-state fit, raised by 9.35 °C to match UV melts; conditions: sodium 0.088 M
Procedure, shortened: as §1

Sequence	folding enthalpy [1] [kcal/mol]	Tm [2] [°C]
GCACATCGAAAGATTGC (((.(((....))))))	-27.9	46
GGGATCGAAAGATCCCCC ((((((....)))..)))	-10.2	68.2
GTACACCGAAAGGTTTAC (((.(((....))).)))	-30.6	42
GATCCTCATAGGATC ((((((...))))))	-37.4	53.1
GATCGGTCTCCCGATC ((((((....))))))	-41	56.1
GATCACCGATGTGATC ((((((....))))))	-30.1	54.6
GACGCGACGAAAGTCGTC (((..(((....))))))	-8.11	35.5
GCTTGGCGAAAGCCTGGC ((..(((....)))..))	-17.4	52.3
GGTAGGCGAAAGCCAACC (((.(((....))).)))	-28.1	57.6
GATCTCAGGGAGATC ((((((...))))))	-29.5	54.5
GAAACGGGAAACTGTTTC (((((.(....).)))))	-27.5	44.9
GATCTTCCGCAAGATC ((((((....))))))	-35.4	42.5
GTGAAGGGAAACCCTCAC ((((.((....)).))))	-26.9	43.3
GATCGAGGGTCGATC ((((((...))))))	-32.3	51
AGGTAGAAATACCT (((((....)))))	-14.5	33.5
GTTACTCGAAAGAGCAAC (((.(((....))).)))	-27.5	43.3
GTCAGTGCGAAAGCAGAC (((..(((....))))))	-14.4	39.6
GGCCGAGCGAAAGCTGCC (((..(((....))))))	-21.4	50.7
GCGAACATTCGC ((((....))))	-21.4	48.2
GCGTTTTAACGC ((((....))))	-26.5	57.7
GTACCCGAAAGGGGATAC ((((((....)))..)))	-11.9	41.9
GCAGCCTCGAAAGAGTGC (((..(((....))))))	-15.5	37
GGGTACCCGAAAGGGCCC (((..(((....))))))	-18.6	47.8
GTTTGCCGAAAGGCAAC (((.(((....))))))	-10.7	50.4

Sequence	folding enthalpy [1] [kcal/mol]	Tm [2] [°C]
GCGCATTCGAAAGAACGC (((..(((....))))))	-18.8	41.4
GAAGTGCGAAAGCATTC (((.(((....))))))	-13.5	36.2
GTTCACGAAAGTGTAAAC ((((((....)))..)))	-12.3	28.2
GGGGAGGGAAACCTTCCC (((.(((....))).)))	-33	53.4
GATCCTGCCCAGGATC ((((((....))))))	-49.4	57
GTAATAGAAATATTAC ((((((....))))))	-16.6	32
AGTACGAAAGTACT (((((....)))))	-21.4	54.1
GCCAACGAAAGTTTTGGC ((((((....)))..)))	-23.2	44.6
GCTGGGGGAAACCCCAAC (.(((((....))))).)	-13.2	38.5
GTAGGGGGAAACCCCTAC (((((((....)))))))	-37.4	61.9
GTCGGCGAAAGCCGCGAC ((((((....)))..)))	-11.6	57.7
GATCATAATATGATC ((((((...))))))	-30.7	46.3
GAAATACGAAAGTACTTC (((.(((....))).)))	-15.7	29.5
GGACACGAAAGTGGGTCC ((((((....)))..)))	-19.9	48.7
GAGTCCGGAAACGGGCTC (((.(((....))).)))	-33	63.3
GTCGTTGGAAACAATGAC (((.(((....))).)))	-32.5	48.3
GATCTCACACGAGATC ((((((....))))))	-41.5	52.4
GCTAACGAAAGTTATAGC ((((((....)))..)))	-24.2	36
GCTTTCGAAAGAAATAGC ((((((....)))..)))	-20	36.8
GCTGAAGGAAACTTCAAC (.(((((....))))).)	-18	29.8
GCTTTCGAAAGAATTAGC ((((((....)))..)))	-15.1	30.5
GATCTGCGAAAGCAATC (((.(((....))))))	-12.2	27.8
GTATGGCGAAAGCCGTAC (((.(((....))).)))	-25.9	56.9
GAAACTGAAAAGTTTC ((((((....))))))	-31.5	50.4

Sequence	folding enthalpy [1] [kcal/mol]	Tm [2] [°C]
GTAATAGGAAACTATTAC (((((((....)))))))	-37.2	45.5
GTGAGCGAAAGCTCGCAC ((((((....)))..)))	-11.7	55.1
GATCATAAGGATGATC ((((((....))))))	-32.5	45.3
GTCATCGAAAGATTTGAC ((((((....)))..)))	-13.2	29.4
GAACCCGAAAGGGACTTC ((((((....)))..)))	-20.2	42.9
GATCAGTTTTCTGATC ((((((....))))))	-30.5	52.3
GGATGCCGAAAGGCTTCC (((.(((....))).)))	-28.6	60.3
GCCGTGCGAAAGCTTGGC (((..((....))..)))	-28.5	59.6
GCGTTGATACGC ((((....))))	-23.1	53.1
GATCAATTTATTGATC ((((((....))))))	-52.4	54.2
GGATCTGAAAAGATCC ((((((....))))))	-37	58.3
GATCTCCATAGAGATC ((((((....))))))	-33.4	56.8
GAGCGGCCGAAAGGCCTC (((..(((....))))))	-6.54	28
GCACAGCGAAAGCGCTGC (((..((....))..)))	-14.8	49.2
GGTTCAGGAAACCGAACC (((((.(....).)))))	-26.5	47.8
GCGTTAATACGC ((((....))))	-21.1	51.1
GAAGCTGAAAAGCTTC ((((((....))))))	-31.2	58.3
GATCTCTGAGGAGATC ((((((....))))))	-43.4	55.8
GTCTGGTCGAAAGACGAC (((..(((....))))))	-17.2	41.5
GGGTATGGAAACATACTC (.(((((....))))).)	-23	44.8
GGATTGCCGAAAGGCTCC (((..(((....))))))	-8.38	37.6
GATCAGACGCTGATC ((((((...))))))	-34.2	47.7
GCATCAGGAAACTGACGC ((.((((....)))).))	-30	44.5
GACCAGGGAAACCTGATC ((.((((....)))).))	-22.3	34.8

Sequence	folding enthalpy [1] [kcal/mol]	Tm [2] [°C]
GGTAGTGGAAACACTGCC ((.((((....)))).))	-38.9	53
GCTAAGCGAAAGCAGAGC (((..((....))..)))	-23.9	43.4
GAAAACCGAAAGGTCTTC (((.(((....))).)))	-18.9	35.8
GACAGCCGAAAGGCGTC (((.(((....))))))	-12.7	60
GCCCCAGGAAACCGAGGC (((.(.(....).).)))	-16.3	32.6
GGTTGCGAAAGCAGACC ((((((....))).)))	-27.2	51
GATCAATATTTGATC ((((((...))))))	-27.9	41.9
GGACTCGAAAGAGCGTCC ((((((....)))..)))	-16	32
GTTATTGGAAACAATAGC (.(((((....))))).)	-18.9	33.4
GTTGTTGGAAACAGCAAC ((((.((....)).))))	-16.7	45.3
GGGTTACGAAAGTAGCCC (((.(((....))).)))	-45.7	59.6
GATGTTGGAAACAATATC (((.(((....))).)))	-27.1	37.5
GCATACGAAAGTATGC ((((((....))))))	-35.3	67.9
GTGCCACGAAAGTGTCAC (((.(((....))).)))	-30	53.1
GGGTTCGAAAGAAAGCCC ((((((....)))..)))	-16	36
GGTGATGGAAACATCATC (.(((((....))))).)	-30.6	47.8
GGGGGCGAAAGCCGTCCC ((((((....)))..)))	-13.7	49.4
GAGAAGGGAAACCCTCTC ((((.((....)).))))	-22.8	35.6
GCGATATCGAAAGATCGC (((..(((....))))))	-30.7	50.1
GAGAAGACGAAAGTCCTC (((..(((....))))))	-13.2	31.4
GGTCACCGAAAGGTTACC (((.(((....))).)))	-27.2	50.1
